Compound activity (PubChem)
This excerpt belongs to a sample that is enriched for hits.
UPR XBP1 act = adaptive UPR (XBP1) activation | CHO-XBP1 luciferase reporter, IRE1-XBP1 UPR activation, luminescence; percent of tunicamycin response, DMSO as zero | activation, % at 20 µM | 330,000 compounds, 0.33% hits | AID 463104;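 active = versus positive control, 20 µM dose yields 30% or more activation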
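Assay system: IRE1-XBP1 luciferase reporter CHO line. Input: 1000 cells/well. Buffer or medium: F12 with 10% serum. Doses: 20 µM, 1% DMSO. Times: overnight seeding at 37 °C, 6 h compound treatment at 37 °C. Technique: Steady-Glo luciferase glow luminescence, 10 min after reagent addition.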
UPR CHOP act = activators of apoptotic arm of unfolded protein response (CHOP); CHO-CHOP luciferase reporter, UPR activation, luminescence; percent of tunicamycin response over DMSO baseline; activation, % at 10 µM; 330,000 compounds, 0.34% hits;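 active = at 10 µM dose, activation of 40% or more, normalized to positive control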
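Test system: CHO CHOP reporter cells. Input: 500 CHO-CHOP cells per well. Medium: F12 with 10% FBS. Technique: luciferase luminescence. Measure: percent activation relative to tunicamycin control. Dosing: 10 µM compound, 0.5% DMSO. Timing: 16-18 h cell attachment, then 6 h compound exposure, 37 °C.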
CHOP inhibitor = blocks CHOP induction under ER stress; CHO-K1 CHOP-promoter luciferase, tunicamycin-induced, 15-18 h; inhibition, % at 10 µM; 220,000 compounds, 3.8% hits;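 active = compounds that reduced the stress-induced luciferase reporter signal by more than about 70% of percent inhibition, limit read from the data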
L major viab = Leishmania major promastigote growth inhibition; Leishmania major promastigotes, resazurin fluorescence viability; inhibition, % at 10 µM; 200,000 compounds, 9% hits; in the data active = inhibition above about 50%;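 note: promastigotes grown with compound for 44 hours at 28 °C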
Dynein cargo inh = dynein cargo transport inhibition | 3617.4 mouse cells, GR-EGFP nuclear translocation imaging; test concentration mostly 20 µM; stimulated with dexamethasone, 1 µM; stronger effect = lower value | 220,000 compounds, 0.47% hits | z-score, hits read low;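 active = plate z-score of nuclear minus cytoplasmic receptor signal below a set negative limit, without overly bright fluorescence or cell loss, cut at about -3.5 in these data, passing the limit was not always enough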;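 note: z-score of nuclear minus cytoplasmic ring GR-EGFP intensity difference per well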
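medium = tetracycline-free induction medium containing charcoal-stripped FBS | probe or stimulus = dexamethasone, 1.0 µM final | timing = 48 h induction, then 1 h compound, then 30 min agonist, 37 °C | detection = automated 10x imaging of fixed Hoechst-stained cells | read-out basis = nuclear versus cytoplasmic GR-EGFP signal, averaged per well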
T cruzi repl = blocks replication of Trypanosoma cruzi; AID 1885; T. cruzi beta-gal in NIH3T3, luminescence, 90 h; inhibition, % (no concentration beside the values); 300,000 compounds, 1.4% hits;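 active = mean inhibition across valid replicates above about 55%, limit read from the data; inconclusive = mean below that limit but half or more replicates reach it; inactive = mean below it, under half of replicates reach it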;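 note: signal also drops with host cell toxicity which is not excluded here; higher percent means less beta-gal luminescence so fewer parasites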
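Assay system: NIH/3T3 host cells with β-galactosidase reporter T. cruzi; input: 5,000 host fibroblasts per well; compound: single 50 nL compound addition per well in DMSO; timing: ≥90 h infection period, 3 h prior cell attachment; measured by: GalScreen β-gal luminescence, detergent lysis, 60 min; evaluation: percent inhibition of parasite-derived β-gal signal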
Each line names hits and unclear results; the compound was inactive in the other large screens.

CCN(CC)S(=O)(=O)c1cc(NC(=O)C2CSC3(C)CCC(=O)N23)ccc1C (configuration not stated)	none (no result: CHOP inhibitor, L major viab, Dynein cargo inh, T cruzi repl)
COc1ccc(-c2nsc3c(N4CCCCC4C)ncnc23)cc1 (configuration not stated)	CHOP inhibitor 93
COC(=O)C1=C(C)N(c2ccc(Cl)c(Cl)c2)C(=O)C1	L major viab 80 (no result: CHOP inhibitor)
CCc1ccccc1NC(=O)C1C(c2ccccc2)C1(Cl)Cl (configuration not stated)	L major viab 50.2
Cc1ccc(C)c(N2CCN(CCCNC(=O)CCC(=O)N3CCOc4ccc(Cl)cc43)CC2)c1	none (no result: CHOP inhibitor, L major viab, Dynein cargo inh)
C=CCn1c(=NC(=O)c2cccs2)sc2cccc(OC)c21	none (no result: L major viab)
O=C(c1ccc(Cl)cc1)N1CCN(S(=O)(=O)/C=C/c2ccccc2)CC1	none (no result: CHOP inhibitor, L major viab, Dynein cargo inh, T cruzi repl)
COc1ccc(-c2ccc(SCC(=O)c3ccc(F)cc3)nn2)cc1OC	L major viab 63
O=C(CN1CCC(Cc2ccccc2)CC1)N1CCc2ccccc2C1	L major viab 79
CC1=NN(c2ccc(C)cc2)C(=O)/C1=C\C=C\c1ccccc1	L major viab 100
Cc1oc(-c2ccc(Cl)cc2)nc1CS(=O)CC(=O)NCCCN(C)C1CCCCC1 (configuration not stated)	L major viab 100
O=C(Nc1ccc(N2CCN(Cc3ccccc3F)CC2)cc1)c1ccc([N+](=O)[O-])o1	UPR CHOP act 90 (no result: CHOP inhibitor, L major viab, Dynein cargo inh)
Oc1ccccc1N=Nc1nc(-c2ccccc2)c(-c2ccccc2)[nH]1	L major viab 100, T cruzi repl 63
c1ccc(Nc2nn[nH]n2)cc1	CHOP inhibitor 82.1
Cc1cc(C)cc(NC(=O)c2sc3nc(C)cc(C)c3c2N)c1	none (no result: CHOP inhibitor, L major viab, Dynein cargo inh)
CC(C)OC(=O)c1ccc2nc3ccccc3nc2c1	none (no result: CHOP inhibitor, L major viab, Dynein cargo inh)
Cc1ccc(NC(=O)Nc2ccccc2C#N)c(Cl)c1	L major viab 66
CCCN1C2CCCC1CC(NC(=S)NCCCOCC)C2 (configuration not stated)	none
c1ccc(-c2nc(NCc3ccco3)c3oc4ccccc4c3n2)cc1	CHOP inhibitor 92.4
O=C(COc1cccc(Cl)c1)Nc1ccc2c(c1)CCC2	L major viab 56
CCc1occc(=O)c1Oc1cc(NN2CCCCC2)c([N+](=O)[O-])cc1[N+](=O)[O-]	none (no result: CHOP inhibitor, L major viab, Dynein cargo inh)
Cc1ccc(C)c(NC(=O)CSc2nc(=O)n(CCN3CCOCC3)c3c2CCCC3)c1	none (no result: CHOP inhibitor, L major viab, Dynein cargo inh)
COC(=O)C1CCN(CC(=O)Nc2ccccc2Sc2ccccc2)CC1	L major viab 51.7
CCOc1ccc(CNC(=O)C2CCN(c3nn4c(=O)cc(C)nc4s3)CC2)cc1	none (no result: CHOP inhibitor, L major viab, Dynein cargo inh)
CCN(c1ccccc1C(=O)O)S(=O)(=O)c1ccc2[nH]c(=O)[nH]c2c1	none (no result: CHOP inhibitor, L major viab, Dynein cargo inh)
Cc1ccc2oc(=O)n(CCOc3ccccc3Cl)c2c1	CHOP inhibitor 93
Cc1cc(/C=N/n2cnnc2)c(C)n1-c1ccc(Cl)cc1Cl	none
Cc1ccc(S(=O)(=O)c2nnn3c2nc(NC2CCN(Cc4ccccc4)CC2)c2ccccc23)cc1C	T cruzi repl 59 (no result: CHOP inhibitor, L major viab, Dynein cargo inh)
COCCN(C(=S)Nc1ccc(C)cc1C)C(C)c1cccs1 (configuration not stated)	none
Cc1ccc(N(CC(=O)NN=C2CCN(C)CC2)S(=O)(=O)c2ccc(C)cc2)cc1	none
Cc1sc2ncnc(SCC(=O)N3c4ccccc4Sc4ccc(Cl)cc43)c2c1C	none
Cc1c(C)c(C)c2[nH]c(-c3ccc4c(c3)OCO4)nc2c1C	T cruzi repl 58.2 (no result: CHOP inhibitor, L major viab, Dynein cargo inh)
C=CCc1c(C)nc(-c2ccccc2)nc1N/N=C/c1ccncc1	L major viab 68, T cruzi repl 55
COc1ccc(C(=O)OCC(=O)Nc2ccc(OC(F)F)cc2)c(OC)c1	none
COCCN(C(=S)Nc1c(C)cc(C)cc1C)C(C)c1cccs1 (configuration not stated)	L major viab 98
Cc1cnc(CN2CCc3c([nH]c4ccccc34)C2C2CCCCC2)[nH]1 (configuration not stated)	L major viab 54
CCS(=O)(=O)N1Cc2ccccc2CC1C(=O)Nc1nnc(SCc2c(Cl)cccc2Cl)s1 (configuration not stated)	L major viab 81
CC(=O)N(Cc1ccc(F)cc1)C1=C(NCCc2ccccc2)C(=O)c2ccccc2C1=O	L major viab 100.2 (no result: CHOP inhibitor)
COc1ccccc1OCCSc1nc2ccccc2c(=O)[nH]1	none
COc1cc(/C=C2\SC(=O)N(CCN)C2=O)ccc1OS(=O)(=O)c1cc(C)ccc1C	CHOP inhibitor 93, L major viab 100 (no result: UPR XBP1 act, UPR CHOP act)
O=C(Nc1ccc(S(=O)(=O)N2CCOCC2)cc1)c1ccccc1F	none (no result: CHOP inhibitor, L major viab, Dynein cargo inh)
CCn1c2ccccc2c2cc(CN3CCN(Cc4cc(OC)ccc4O)CC3)ccc21	T cruzi repl 72
CCN1CCCC1CNCc1cccc(OC)c1OCc1ccccc1 (configuration not stated)	L major viab 85
Cc1oc2c(c1C(=O)N1CCC(C)CC1)C(=O)c1ccccc1C2=O	L major viab 100
O=S(=O)(c1cccc(C(F)(F)F)c1)N1CCC(c2cc(-c3cccc4ccccc34)n[nH]2)CC1	none
O=C(COC(=O)c1ccc([N+](=O)[O-])s1)NC(c1ccccc1)c1ccccc1	L major viab 67.5
COc1ccc(-c2nnc(SCc3nnc(-c4ccc(Cl)cc4)o3)n2-c2ccccc2)cc1	L major viab 89
O=C(c1ccc(Cn2cc([N+](=O)[O-])cn2)o1)N1N=C(C(F)F)CC1(O)C(F)F (configuration not stated)	none
COc1ccc(CN2CCNC(=O)C2CC(=O)N(C)C2CCOCC2)c(F)c1 (configuration not stated)	none (no result: CHOP inhibitor, L major viab, Dynein cargo inh)
CCN(Cc1ccccc1)c1ccc(/C=N/N=C(N)N)cc1	CHOP inhibitor 77, L major viab 100, T cruzi repl inconclusive
Cc1cc(C)n2nc(C(=O)OCC(=O)N(C)C3CCCCC3)nc2n1	none (no result: CHOP inhibitor, L major viab, Dynein cargo inh)
CSc1ncccc1C(=O)Nc1nnc(C2CC2)s1	none
CSc1nc(-c2ccc(C)cc2)[nH]c1S(=O)(=O)c1ccccc1	L major viab 56
O=C(CC1C(=O)N(c2ccccc2)C(=S)N1c1ccccc1)c1ccccc1 (configuration not stated)	none
Cc1ccc(NC(=O)c2ccc([N+](=O)[O-])o2)cc1C	L major viab 100, T cruzi repl inconclusive
O=C(Nc1nc2ccccc2n1CCN1CCCCC1)c1ccco1	none
c1ccc(CSCc2nc3ccccc3[nH]2)cc1	L major viab 60.4
OCCN1CCN(Cc2ccc3ccccc3c2)CC1	none (no result: CHOP inhibitor, L major viab, Dynein cargo inh)
COc1ccc(CNC(=O)Cc2cccs2)cc1	none (no result: CHOP inhibitor, L major viab, Dynein cargo inh)
COc1ccc(C(=O)Oc2ccc(F)cc2C(=O)/C=C/c2ccc(OC)c(OC)c2)cc1	none
CC(C)N(C(=O)COC(=O)CCC(=O)c1cccs1)c1ccccc1	none (no result: CHOP inhibitor, L major viab, Dynein cargo inh, T cruzi repl)
CCN(CC)S(=O)(=O)c1ccc(C)c(NC(=S)Nc2cccc(S(=O)(=O)N3CCCCCC3)c2)c1	L major viab 92.0
Cc1c(NC(=O)/C(C#N)=C/c2cccs2)c(=O)n(-c2ccccc2)n1C	L major viab 67
